Measurements reported in paper PMC7246176 (Nature chemical biology, 2020).
Where two headings read alike, the source gives them in different places.

How the values were obtained:
PATU-8988T cells [1] = experiment: Cell viability, 2D-adherent monolayer culture, PATU-8988T; type: cell-based, human; conditions: read-out: PATU-8988T cells 2D monolayer culture IC50, 120 h
Procedure, shortened: (§1)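 PATU-8988T and PATU-8902 cells were plated at 100 cells/well in 50 μL media, either adherent (2D) or in ultra-low attachment spheroid plates (3D), overnight. Test compound was pin-transferred and cells were incubated 120 h. Viability was read by CellTiter-Glo luminescence after 15 min at room temperature. Data were normalized to DMSO-treated wells per cell line and fitted.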

PATU-8988T cells [2] = experiment: Cell viability, ultra-low adherent 3D-spheroid culture, PATU-8988T; type: cell-based, human; conditions: read-out: PATU-8988T cells 3D spheroid culture IC50, 120 h
Procedure, shortened: (§2)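 PATU-8902 or PATU-8988T cells were plated at 100 cells/well and left overnight to adhere (2D plates) or to form spheroids (ultra-low-attachment 3D spheroid plates). Compound was pin-transferred, then 120 h incubation. Viability by CellTiter-Glo luminescence after 15 min at room temperature, normalized to DMSO-treated wells for each cell line.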

PATU-8902 cells [3] = experiment: Cell viability, 2D-adherent monolayer culture, PATU-8902; type: cell-based, human; conditions: read-out: PATU-8902 cells 2D monolayer culture IC50
Procedure, shortened: as §2

PATU-8902 cells [4] = experiment: Cell viability, ultra-low adherent 3D-spheroid culture, PATU-8902; type: cell-based, human; conditions: read-out: PATU-8902 cells 3D spheroid culture IC50
Procedure, shortened: as §1

PANFR0172_T2 = experiment: Patient-derived pancreatic organoid viability, PANFR0172_T2; type: cell-based, human; conditions: read-out: PANFR0172_T2 3D organoid culture IC50
Procedure, shortened: (§3)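 Patient-derived PDAC organoids were dissociated to single cells and plated at 1000 viable cells/well in complete organoid medium with 10% Matrigel, in ultra-low-attachment 384-well plates. After 24 h, compound was added by digital dispenser, then 7 days incubation. Read-out was CellTiter-Glo 3D luminescence after 1 h shaking at room temperature, normalized to DMSO wells for each culture.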

PANFR0172_T3 = experiment: Patient-derived pancreatic organoid viability, PANFR0172_T3; type: cell-based, human; conditions: read-out: PANFR0172_T3 3D organoid culture IC50
Procedure, shortened: as §3

PANFR0172_T4 = experiment: Patient-derived pancreatic organoid viability, PANFR0172_T4; type: cell-based, human; conditions: read-out: PANFR0172_T4 3D organoid culture IC50
Procedure, shortened: as §3

PANFR0029_T2 = experiment: Patient-derived pancreatic organoid viability, PANFR0029_T2; type: cell-based, human; conditions: read-out: PANFR0029_T2 3D organoid culture IC50
Procedure, shortened: as §3

DCLK1 protein levels = DCLK1 protein levels by immunoblot in PDAC cells; type: cell-based, human; conditions: after 48 h, PATU-8988T and PATU-8902 cells
FKBP12^F36V-KRAS^G12V = experiment: KRAS G12V degradation by immunoblot in FKBP12F36V-KRASG12V; type: cell-based, human; conditions: KRAS^−/− cells
DCLK1 = target: T1, DCLK1 (Homo sapiens, UniProt O15075); experiment: 33P-ATP DCLK1 kinase assay; type: biochemical; conditions: DCLK1 kinase assay IC50, 33P-ATP; ATP 50 μM (Km)
T1 sequence (O15075 1-740): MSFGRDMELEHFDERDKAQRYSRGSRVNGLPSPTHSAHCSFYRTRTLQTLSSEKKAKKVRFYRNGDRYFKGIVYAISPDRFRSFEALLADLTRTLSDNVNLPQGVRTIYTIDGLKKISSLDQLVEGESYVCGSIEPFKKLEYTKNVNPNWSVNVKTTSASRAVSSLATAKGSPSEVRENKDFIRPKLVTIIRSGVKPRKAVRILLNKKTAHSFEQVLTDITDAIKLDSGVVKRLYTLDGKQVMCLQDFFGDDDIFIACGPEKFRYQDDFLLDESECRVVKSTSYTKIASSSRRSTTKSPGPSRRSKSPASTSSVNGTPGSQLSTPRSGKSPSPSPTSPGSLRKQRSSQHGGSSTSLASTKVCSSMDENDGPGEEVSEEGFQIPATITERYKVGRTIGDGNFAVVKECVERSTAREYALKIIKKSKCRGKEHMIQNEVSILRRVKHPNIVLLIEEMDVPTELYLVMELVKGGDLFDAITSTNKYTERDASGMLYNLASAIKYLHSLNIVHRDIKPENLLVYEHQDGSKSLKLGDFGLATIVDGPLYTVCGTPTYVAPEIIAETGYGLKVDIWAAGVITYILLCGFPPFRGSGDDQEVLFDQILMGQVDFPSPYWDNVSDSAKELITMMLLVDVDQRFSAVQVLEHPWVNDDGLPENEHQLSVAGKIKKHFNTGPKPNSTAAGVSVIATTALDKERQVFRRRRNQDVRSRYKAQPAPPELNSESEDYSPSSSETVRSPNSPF

[5] = target: T2, DCLK1-Nluc in HCT116 cells (Homo sapiens, UniProt O15075); experiment: DCLK1 NanoBRET target engagement assay in HCT116 cells; type: cell-based
T2 sequence (O15075 1-729 isoform O15075-2): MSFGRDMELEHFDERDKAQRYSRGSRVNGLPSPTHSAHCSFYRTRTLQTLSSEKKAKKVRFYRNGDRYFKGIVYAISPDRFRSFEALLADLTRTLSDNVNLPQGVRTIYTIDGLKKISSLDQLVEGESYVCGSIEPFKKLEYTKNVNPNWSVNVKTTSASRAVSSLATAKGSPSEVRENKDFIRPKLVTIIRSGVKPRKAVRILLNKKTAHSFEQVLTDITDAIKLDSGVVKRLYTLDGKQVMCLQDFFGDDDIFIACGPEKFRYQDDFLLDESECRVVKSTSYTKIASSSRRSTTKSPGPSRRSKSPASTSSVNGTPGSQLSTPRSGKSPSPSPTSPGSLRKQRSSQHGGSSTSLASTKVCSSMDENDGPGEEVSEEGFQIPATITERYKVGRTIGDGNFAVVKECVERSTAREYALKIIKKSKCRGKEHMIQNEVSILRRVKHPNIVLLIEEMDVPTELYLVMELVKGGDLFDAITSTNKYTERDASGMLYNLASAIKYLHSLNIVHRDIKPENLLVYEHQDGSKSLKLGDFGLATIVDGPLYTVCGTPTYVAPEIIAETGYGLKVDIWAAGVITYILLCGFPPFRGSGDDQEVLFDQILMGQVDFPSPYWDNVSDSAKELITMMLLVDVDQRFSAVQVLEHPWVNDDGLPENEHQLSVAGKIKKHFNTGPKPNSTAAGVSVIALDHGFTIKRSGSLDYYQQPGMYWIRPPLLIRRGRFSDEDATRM

DCLK2 = target: T3, DCLK2 (Homo sapiens, UniProt Q8N568); experiment: DCLK2 KINOMEscan binding assay
T3 sequence (Q8N568 1-766): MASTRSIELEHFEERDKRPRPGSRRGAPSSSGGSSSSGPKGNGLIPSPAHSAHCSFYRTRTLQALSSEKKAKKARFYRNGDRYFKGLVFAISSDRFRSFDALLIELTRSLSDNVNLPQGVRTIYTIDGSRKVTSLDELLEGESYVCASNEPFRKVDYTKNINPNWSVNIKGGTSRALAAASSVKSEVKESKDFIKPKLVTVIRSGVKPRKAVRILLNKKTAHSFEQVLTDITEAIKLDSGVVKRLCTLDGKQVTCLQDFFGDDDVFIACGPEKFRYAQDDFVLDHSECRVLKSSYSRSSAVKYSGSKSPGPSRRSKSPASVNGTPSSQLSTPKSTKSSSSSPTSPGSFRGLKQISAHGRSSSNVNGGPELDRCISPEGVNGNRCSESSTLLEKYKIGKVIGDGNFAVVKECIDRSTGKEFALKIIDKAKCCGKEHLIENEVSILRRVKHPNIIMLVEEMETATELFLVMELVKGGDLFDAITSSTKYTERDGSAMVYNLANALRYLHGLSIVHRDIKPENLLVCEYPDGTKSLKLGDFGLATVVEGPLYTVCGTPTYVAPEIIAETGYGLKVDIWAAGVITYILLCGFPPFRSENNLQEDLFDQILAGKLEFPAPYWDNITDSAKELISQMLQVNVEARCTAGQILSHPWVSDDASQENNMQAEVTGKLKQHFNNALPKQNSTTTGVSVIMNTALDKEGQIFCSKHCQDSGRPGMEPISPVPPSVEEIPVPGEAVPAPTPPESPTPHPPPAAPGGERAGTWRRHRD
Procedure, shortened: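 KINOMEscan competition binding run by a contract lab. Test compound in 12-point dose response, top concentration 10 μM. Values are the mean of n = 2 biologically independent samples.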

LRRK2 = LRRK2 (Homo sapiens, UniProt Q5S007); experiment: LRRK2 ADAPTA kinase assay; type: biochemical; conditions: LRRK2 kinase assay IC50, ADAPTA; Table 1
[6] = viability, 7 d, P.R. = partial response

Sequence of LRRK2 (Q5S007 whole entry): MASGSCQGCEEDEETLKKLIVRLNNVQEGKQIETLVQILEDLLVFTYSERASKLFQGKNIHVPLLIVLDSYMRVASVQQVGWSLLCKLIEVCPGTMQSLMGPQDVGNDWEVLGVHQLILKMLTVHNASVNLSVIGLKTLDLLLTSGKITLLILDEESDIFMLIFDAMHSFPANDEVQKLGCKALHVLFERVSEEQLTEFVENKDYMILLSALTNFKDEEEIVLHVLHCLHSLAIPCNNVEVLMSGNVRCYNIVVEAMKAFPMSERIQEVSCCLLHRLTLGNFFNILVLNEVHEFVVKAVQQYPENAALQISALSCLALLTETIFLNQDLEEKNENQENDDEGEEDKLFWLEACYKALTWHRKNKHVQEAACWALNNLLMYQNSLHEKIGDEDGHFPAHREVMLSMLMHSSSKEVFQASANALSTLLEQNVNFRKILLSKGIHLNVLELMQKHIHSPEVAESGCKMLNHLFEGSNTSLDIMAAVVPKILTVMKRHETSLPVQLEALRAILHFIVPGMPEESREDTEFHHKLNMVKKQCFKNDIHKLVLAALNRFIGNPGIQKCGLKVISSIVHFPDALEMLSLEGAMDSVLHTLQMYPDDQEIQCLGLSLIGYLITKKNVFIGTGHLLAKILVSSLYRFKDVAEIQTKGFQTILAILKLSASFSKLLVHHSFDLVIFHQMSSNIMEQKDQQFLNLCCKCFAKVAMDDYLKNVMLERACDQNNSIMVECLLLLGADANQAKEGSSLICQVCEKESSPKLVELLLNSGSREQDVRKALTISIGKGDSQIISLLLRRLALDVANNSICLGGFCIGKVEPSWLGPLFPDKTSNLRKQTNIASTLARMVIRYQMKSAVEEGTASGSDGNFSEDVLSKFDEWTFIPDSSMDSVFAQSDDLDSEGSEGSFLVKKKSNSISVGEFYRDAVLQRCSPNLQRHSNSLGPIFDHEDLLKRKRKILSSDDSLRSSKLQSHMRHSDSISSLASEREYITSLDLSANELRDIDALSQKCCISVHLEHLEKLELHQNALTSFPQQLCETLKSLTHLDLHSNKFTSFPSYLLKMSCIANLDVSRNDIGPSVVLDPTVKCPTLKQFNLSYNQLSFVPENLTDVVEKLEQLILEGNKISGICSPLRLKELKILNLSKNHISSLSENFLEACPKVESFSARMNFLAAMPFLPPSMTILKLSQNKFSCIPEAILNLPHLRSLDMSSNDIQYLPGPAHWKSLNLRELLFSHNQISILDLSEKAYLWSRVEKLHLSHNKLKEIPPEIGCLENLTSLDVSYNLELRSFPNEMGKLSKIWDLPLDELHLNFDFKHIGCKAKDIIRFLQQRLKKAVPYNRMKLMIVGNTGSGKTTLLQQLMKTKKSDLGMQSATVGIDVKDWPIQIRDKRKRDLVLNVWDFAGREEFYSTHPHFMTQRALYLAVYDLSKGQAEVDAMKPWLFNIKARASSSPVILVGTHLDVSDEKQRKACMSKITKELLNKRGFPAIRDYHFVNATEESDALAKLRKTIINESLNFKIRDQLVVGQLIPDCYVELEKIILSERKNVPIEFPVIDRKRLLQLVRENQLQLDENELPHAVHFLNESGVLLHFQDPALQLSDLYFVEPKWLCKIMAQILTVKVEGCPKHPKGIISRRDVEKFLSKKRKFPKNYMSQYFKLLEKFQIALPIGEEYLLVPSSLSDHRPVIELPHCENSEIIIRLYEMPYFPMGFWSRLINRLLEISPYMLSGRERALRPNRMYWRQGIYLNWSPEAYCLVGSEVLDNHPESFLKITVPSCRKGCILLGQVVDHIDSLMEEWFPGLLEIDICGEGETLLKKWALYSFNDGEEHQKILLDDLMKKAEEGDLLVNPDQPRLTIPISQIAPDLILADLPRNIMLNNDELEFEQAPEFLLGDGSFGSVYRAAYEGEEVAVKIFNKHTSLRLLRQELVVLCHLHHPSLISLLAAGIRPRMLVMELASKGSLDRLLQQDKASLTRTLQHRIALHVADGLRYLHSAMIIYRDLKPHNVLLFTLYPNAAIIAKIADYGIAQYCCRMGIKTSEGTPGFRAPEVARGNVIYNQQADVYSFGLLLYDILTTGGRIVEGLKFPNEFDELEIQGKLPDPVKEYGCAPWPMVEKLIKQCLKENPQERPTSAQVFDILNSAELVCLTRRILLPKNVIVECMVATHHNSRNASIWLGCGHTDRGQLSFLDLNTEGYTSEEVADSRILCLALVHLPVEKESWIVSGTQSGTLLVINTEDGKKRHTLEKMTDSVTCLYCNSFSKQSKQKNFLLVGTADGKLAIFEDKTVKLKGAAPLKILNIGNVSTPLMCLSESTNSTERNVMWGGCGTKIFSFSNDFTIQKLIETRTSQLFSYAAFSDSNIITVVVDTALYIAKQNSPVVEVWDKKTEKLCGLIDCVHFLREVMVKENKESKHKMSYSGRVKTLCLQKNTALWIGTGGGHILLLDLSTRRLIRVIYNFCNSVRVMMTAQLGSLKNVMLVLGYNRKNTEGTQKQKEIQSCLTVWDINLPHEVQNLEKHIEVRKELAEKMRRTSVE

Cc1sc2c(c1C)C(c1ccc(Cl)cc1)=N[C@@H](CC(=O)OC(C)(C)C)c1nnc(C)n1-2 [JQ1]
IC50 (PATU-8988T cells [1]; cell viability, P.R. = partial response): 67.4 nM | IC50 (PATU-8988T cells [2]; cell viability): 111 nM | IC50 (PATU-8902 cells [3]; cell viability, 120 h): 1810 nM | IC50 (PATU-8902 cells [4]; cell viability, 120 h, P.R. = partial response): > 1000 nM | IC50 (PANFR0172_T2; [6]): > 1000 nM | IC50 (PANFR0172_T3; [6]): > 1000 nM | IC50 (PANFR0172_T4; [6]): > 1000 nM | IC50 (PANFR0029_T2; viability, 7 d, DCLK1-negative organoids): 363 nM

CC(=O)Nc1cccc(-n2c(=O)n(C3CC3)c(=O)c3c(Nc4ccc(I)cc4F)n(C)c(=O)c(C)c32)c1 [Trametinib]
IC50 (PATU-8988T cells [1]; Homo sapiens, PaTu 8988t): 60 nM | IC50 (PATU-8988T cells [2]; Homo sapiens, PaTu 8988t): 1 nM | IC50 (PATU-8902 cells [3]; Homo sapiens, PaTu 8902, 120 h): 4.89 nM | IC50 (PATU-8902 cells [4]; Homo sapiens, PaTu 8902, 120 h): < 0.63 nM | IC50 (PANFR0172_T2; Homo sapiens, 168 h): 791 nM | IC50 (PANFR0172_T3; Homo sapiens, 168 h): 1180 nM | IC50 (PANFR0172_T4; Homo sapiens, 168 h): > 20000 nM | IC50 (PANFR0029_T2; Homo sapiens, 168 h): 185 nM | effect on DCLK1 protein levels (DCLK1 protein levels): diminished DCLK1 protein levels

CC[C@H](C(=O)N1CCCC[C@H]1C(=O)O[C@H](CCc1ccc(OC)c(OC)c1)c1ccccc1OCC(=O)NCCCCCCOc1cccc2c1C(=O)N(C1CCC(=O)NC1=O)C2=O)c1cc(OC)c(OC)c(OC)c1 (some centres unmarked) [dTAG-13]
time to initiation of KRAS^G12V degradation (FKBP12^F36V-KRAS^G12V): ≤ 1 h

COc1cc(C(=O)N2CCC(N3CCN(C)CC3)CC2)ccc1Nc1ncc2c(n1)N(C)c1ccccc1C(=O)N2C [LRRK2-IN-1]
IC50 (DCLK1): 55 nM | IC50 [5]: 400 nM | IC50 (DCLK2): 9.9 nM | IC50 (LRRK2): 4.1 nM | IC50 (PATU-8988T cells [1]; Homo sapiens, PaTu 8988t): 1150 nM | IC50 (PATU-8988T cells [2]; Homo sapiens, PaTu 8988t): 1870 nM | IC50 (PATU-8902 cells [3]; Homo sapiens, PaTu 8902, 120 h): > 20000 nM | IC50 (PATU-8902 cells [4]; Homo sapiens, PaTu 8902, 120 h): > 1000 nM | IC50 (PANFR0172_T2; Homo sapiens, 168 h): 1340 nM | IC50 (PANFR0172_T3; Homo sapiens, 168 h): 1500 nM | IC50 (PANFR0172_T4; Homo sapiens, 168 h): > 20000 nM
